# Test results taken from ChEMBL document CHEMBL4406907, “Exploration of zinc-binding groups for the design of inhibitors for the oxytocinase subfamily of M1 aminopeptidases” (Bioorg Med Chem, 2019).
# Experiments:
# [1] = molecular target: T1, Endoplasmic reticulum aminopeptidase 2 (Homo sapiens, UniProt Q6P179); assay: Inhibition of human recombinant ERAP2 expressed in baculovirus infected Sf9 cells using omniMMP fluorogenic substrate incubated for 5 to 10 mins by fluorescence spectrophotometry analysis
# [2] = molecular target: T2, Endoplasmic reticulum aminopeptidase 1 (Homo sapiens, UniProt Q9NZ08); assay: Inhibition of human recombinant ERAP1 expressed in baculovirus infected Sf9 cells using omniMMP fluorogenic substrate incubated for 5 to 10 mins by fluorescence spectrophotometry analysis
# [3] = molecular target: T2, Endoplasmic reticulum aminopeptidase 1; assay: Competitive inhibition of human recombinant ERAP1 expressed in baculovirus infected sf9 cells using L-AMC as substrate incubated for 5 to 10 mins by Michaelis-Menten analysis
# How it was run: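 ERAP1 (recombinant, as described previously) at 10 nM with L-AMC as substrate. Michaelis-Menten analysis as previously described. Ki for competitive inhibition derived using a KM for L-AMC of 546 μM.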
# [4] = molecular target: T1, Endoplasmic reticulum aminopeptidase 2; assay: Competitive inhibition of human recombinant ERAP2 expressed in baculovirus infected sf9 cells using R-AMC as substrate incubated for 5 to 10 mins by Michaelis-Menten analysis
# [5] = test system: Insulin-regulated aminopeptidase (Homo sapiens); assay: Inhibition of human recombinant IRAP expressed in baculovirus infected Sf9 cells using omniMMP fluorogenic substrate incubated for 5 to 10 mins by fluorescence spectrophotometry analysis
# T2 sequence (Q9NZ08 whole entry): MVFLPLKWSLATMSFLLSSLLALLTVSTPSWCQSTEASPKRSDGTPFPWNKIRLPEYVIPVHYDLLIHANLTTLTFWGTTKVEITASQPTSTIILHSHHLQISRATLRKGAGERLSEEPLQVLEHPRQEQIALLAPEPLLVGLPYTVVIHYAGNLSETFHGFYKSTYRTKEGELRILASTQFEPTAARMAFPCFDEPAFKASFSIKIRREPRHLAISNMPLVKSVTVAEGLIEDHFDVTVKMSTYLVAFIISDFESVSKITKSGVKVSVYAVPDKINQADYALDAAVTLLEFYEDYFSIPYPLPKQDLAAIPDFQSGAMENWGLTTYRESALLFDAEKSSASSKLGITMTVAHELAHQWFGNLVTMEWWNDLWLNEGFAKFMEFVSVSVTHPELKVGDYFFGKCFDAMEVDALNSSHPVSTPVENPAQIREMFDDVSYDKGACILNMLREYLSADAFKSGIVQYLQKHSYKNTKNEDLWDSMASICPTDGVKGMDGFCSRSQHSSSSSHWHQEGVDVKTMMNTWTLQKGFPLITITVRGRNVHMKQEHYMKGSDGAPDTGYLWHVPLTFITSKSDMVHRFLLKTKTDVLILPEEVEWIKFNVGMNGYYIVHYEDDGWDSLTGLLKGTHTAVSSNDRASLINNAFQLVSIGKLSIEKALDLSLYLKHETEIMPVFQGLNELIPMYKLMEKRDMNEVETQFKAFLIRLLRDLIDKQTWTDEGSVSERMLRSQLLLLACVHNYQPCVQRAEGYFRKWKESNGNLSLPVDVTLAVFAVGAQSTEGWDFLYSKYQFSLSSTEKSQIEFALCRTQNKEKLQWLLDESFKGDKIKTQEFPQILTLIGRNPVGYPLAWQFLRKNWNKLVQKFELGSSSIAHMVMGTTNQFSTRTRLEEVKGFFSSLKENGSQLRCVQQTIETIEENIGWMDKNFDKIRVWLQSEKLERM
# T1 sequence (Q6P179 whole entry): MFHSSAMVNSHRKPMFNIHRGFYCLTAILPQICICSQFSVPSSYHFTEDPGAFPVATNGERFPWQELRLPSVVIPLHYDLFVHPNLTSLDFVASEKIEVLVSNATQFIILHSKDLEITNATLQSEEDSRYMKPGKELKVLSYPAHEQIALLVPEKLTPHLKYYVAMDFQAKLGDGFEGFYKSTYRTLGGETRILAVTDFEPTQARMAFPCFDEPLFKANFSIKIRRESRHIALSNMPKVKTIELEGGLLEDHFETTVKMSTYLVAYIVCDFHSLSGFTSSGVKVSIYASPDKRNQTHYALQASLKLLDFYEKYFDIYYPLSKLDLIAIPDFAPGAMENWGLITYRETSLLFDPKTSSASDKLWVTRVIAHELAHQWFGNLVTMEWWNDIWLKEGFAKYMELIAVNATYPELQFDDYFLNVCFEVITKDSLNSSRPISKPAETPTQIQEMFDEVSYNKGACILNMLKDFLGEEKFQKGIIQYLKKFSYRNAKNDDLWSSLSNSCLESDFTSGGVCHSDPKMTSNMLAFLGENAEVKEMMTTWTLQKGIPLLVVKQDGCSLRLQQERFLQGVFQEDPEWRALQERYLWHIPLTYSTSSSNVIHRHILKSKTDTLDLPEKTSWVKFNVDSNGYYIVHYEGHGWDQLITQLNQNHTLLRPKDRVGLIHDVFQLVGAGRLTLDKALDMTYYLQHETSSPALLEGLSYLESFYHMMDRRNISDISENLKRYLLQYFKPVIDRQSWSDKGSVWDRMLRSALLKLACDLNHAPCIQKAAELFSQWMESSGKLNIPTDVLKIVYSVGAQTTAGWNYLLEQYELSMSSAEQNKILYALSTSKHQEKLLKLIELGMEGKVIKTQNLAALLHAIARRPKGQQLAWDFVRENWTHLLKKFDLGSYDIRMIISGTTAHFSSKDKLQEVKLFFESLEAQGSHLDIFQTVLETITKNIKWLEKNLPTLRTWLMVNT
Compound,IC50 [1],IC50 [2],Ki [3],Ki [4],inhibition [5]
CCCC[C@H](N)C(=O)Nc1cc(C(=O)N[C@@H](Cc2c[nH]c3ccccc23)C(=O)OCc2ccccc2)ccn1,> 10 µM,> 10 µM,,,
O=C(Cn1cccc(O)c1=O)N[C@@H](Cc1c[nH]c2ccccc12)C(=O)OCc1ccccc1,10.3 µM,20.2 µM,18.5 µM,0.7 µM,
O=C(Cn1cccc(O)c1=O)NCCc1c[nH]c2ccccc12,31.3 µM,,,17.7 µM,
COc1cccn(CC(=O)NCCc2ccc(-c3ccccc3)cc2)c1=S,31.9 µM,25.6 µM,23.4 µM,17.4 µM,
N[C@@H](CCc1ccccc1)C(=O)NNc1ccc(C(=O)N[C@@H](Cc2c[nH]c3ccccc23)C(=O)OCc2ccccc2)cc1,> 10 µM,11.9 µM,4.7 µM,,
O=C(Cn1cccc(O)c1=O)NCCc1ccc(-c2ccccc2)cc1,50.3 µM,19.1 µM,17.5 µM,27.4 µM,
CC(C)[C@H](NC(=O)Cn1cccc(O)c1=O)C(=O)OCc1ccccc1,8.9 µM,48.5 µM,44 µM,4.9 µM,
CCCC[C@H](N)C(=O)Nc1cccc(C(=O)N[C@@H](Cc2c[nH]c3ccccc23)C(=O)OCc2ccccc2)c1,> 10 µM,> 100 µM,,,

# Second part, the compound after the results:
IC50 [1],IC50 [2],Ki [3],Ki [4],inhibition [5],Compound
2.2 µM,11.9 µM,10.9 µM,1.2 µM,Dose-dependent effect,CCCC[C@H](N)C(=O)NNc1ccc(C(=O)N[C@@H](Cc2c[nH]c3ccccc23)C(=O)OCc2ccccc2)cc1
7.9 µM,> 10 µM,,4.3 µM,,CCCC[C@H](N)C(=O)NNc1cccc(C(=O)N[C@@H](Cc2c[nH]c3ccccc23)C(=O)OCc2ccccc2)c1
8.8 µM,> 100 µM,,4.8 µM,,CCCC[C@H](N)C(=O)Nc1ccc(C(=O)N[C@@H](Cc2c[nH]c3ccccc23)C(=O)OCc2ccccc2)cc1
